This is an account of results in ChEMBL document CHEMBL1148898, “New ring C-seco limonoids from Brazilian Melia azedarach and their cytotoxic activity” (J Nat Prod, 2004).

Data set [1] in a line: Toxicity in brine shrimp at 100 ug/mL. Format: organism-based. The settings on record: artemia, in vivo; read-out: Activity.
Data set [2] relates to HeLa S3. Description: (§1) Cytotoxicity against human HeLaS3 cells after 72 hrs by WST1 assay. Format: functional, cell-based. Put shortly: (§2)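 HeLa S3 cells seeded at 500 cells/well in minimum essential medium and cultured overnight. Compounds then added at final concentrations of 0.1, 1, 10 and 100 µM and incubated 72 h. WST-1 (Cell Counting Kit) added per manufacturer's protocol, followed by a further 2 h incubation. Absorbance read at 450 nm.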
For orientation: Tetrazolium dyes change colour on reduction, which living cells bring about.

Data set [3] in a line: as §1. Format: functional, cell-based. The conditions noted are these: HeLa S3, 72 h. Put shortly: as §2

Calls of active or inactive are those of the source. The calls are words filed in the database; no cut-off is given here.

For the compound `COC(=O)C[C@@H]1[C@]2(C)C3=C(C)[C@H](c4ccoc4)C[C@H]3O[C@@H]2[C@H](OC(C)=O)[C@H]2[C@](C)(C=O)[C@H](O)C[C@H](OC(=O)/C=C/c3ccccc3)[C@]12C`, in data set [1], the mortality at 100 ug/mL turned out to be 100%. For the same compound, the result in data set [2] was inactive. For `COC(=O)C[C@@H]1[C@]2(C)C3=C(C)[C@H](c4ccoc4)C[C@H]3O[C@@H]2[C@H](OC(C)=O)[C@H]2[C@](C)(C=O)[C@H](O)C[C@H](OC(=O)c3ccccc3)[C@]12C`, the mortality at 100 ug/mL in data set [1] is 100%. In addition, the result in data set [2] was inactive. By IC50 is commonly meant the concentration needed to halve the response being measured. Higher therefore signals weaker potency. Regarding `C/C=C(\C)C(=O)O[C@@H]1[C@@H]2OC[C@]3(C)[C@H](OC(C)=O)C[C@H](OC(=O)c4ccccc4)[C@@](C)([C@@H]23)[C@H]2CC(=O)O[C@H]3C[C@@H](c4ccoc4)C(C)=C3[C@]12C` [1-O-DEACETYL-1-O-BENZOYLOHCHINOLIDE B], the mortality at 100 ug/mL in data set [1] turned out to be 100%. Besides, in data set [3], the concentration for half-maximal inhibition (IC50) is 33 µM. For `C/C=C(\C)C(=O)O[C@H]1C[C@@H](OC(C)=O)[C@@]2(C)CO[C@H]3[C@@H](OC(=O)c4ccccc4)[C@@]4(C)C5=C(C)[C@H](c6ccoc6)C[C@@H]5OC(=O)C[C@@H]4[C@]1(C)[C@@H]32` [1-O-DEACETYL-1-O-TIGLOYLOHCHINOLIDE A] the same measures were 100% and 29.7 µM.

As to `C/C=C(\C)C(=O)O[C@@H]1[C@@H]2OC[C@]3(C)[C@H](OC(C)=O)C[C@H](OC(=O)/C(C)=C/C)[C@@](C)([C@@H]23)[C@H]2CC(=O)O[C@H]3C[C@@H](c4ccoc4)C(C)=C3[C@]12C` [1-O-DEACETYL-1-O-TIGLOYLOHCHINOLIDE B], the mortality at 100 ug/mL in data set [1] was 100%. Besides, the IC50 in data set [3] was found to be 33.8 µM. For `CC(=O)O[C@@H]1C[C@H](O)[C@@]2(C)[C@H]3[C@@H](OC[C@]13C)[C@@H](OC(=O)c1ccccc1)[C@@]1(C)C3=C(C)[C@H](c4ccoc4)C[C@@H]3OC(=O)C[C@@H]12` [1-O-DEACETYLOHCHINOLIDE A] the same measures were 100% and 2.4 µM. Consider `C/C=C(\C)C(=O)O[C@@H]1[C@@H]2OC[C@]3(C)[C@H](OC(C)=O)C[C@H](O)[C@@](C)([C@@H]23)[C@H]2CC(=O)O[C@H]3C[C@@H](c4ccoc4)C(C)=C3[C@]12C` [1-O-DEACETYLOHCHINOLIDE B], for which, in data set [1], the mortality at 100 ug/mL amounted to 100%. In addition, the IC50 in data set [3] came to 0.1 µM. Regarding `O=c1[nH]cc(F)c(=O)[nH]1` [FLUOROURACIL], in data set [3], inhibition was half-maximal at 5.4 µM (IC50). As to `C/C=C(\C)C(=O)O[C@H]1C[C@@H](O)[C@@](C)(C=O)[C@@H]2[C@@H](OC(C)=O)[C@H]3O[C@@H]4C[C@@H](c5ccoc5)C(C)=C4[C@@]3(C)[C@@H](CC(=O)OC)[C@@]12C` [OHCHINOLAL], the mortality at 100 ug/mL in data set [1] stood at 100%. Also, the outcome in data set [2] was inactive.

For `CC(=O)O[C@H]1C[C@@H](OC(C)=O)[C@@]2(C)CO[C@H]3[C@@H](OC(=O)c4ccccc4)[C@@]4(C)C5=C(C)[C@H](c6ccoc6)C[C@@H]5OC(=O)C[C@@H]4[C@]1(C)[C@@H]32` [OHCHNOLIDE A], the mortality at 100 ug/mL in data set [1] was 100%. Besides, the outcome in data set [2] was inactive. Take `C/C=C(\C)C(=O)O[C@@H]1[C@@H]2OC[C@]3(C)[C@H](OC(C)=O)C[C@H](OC(C)=O)[C@@](C)([C@@H]23)[C@H]2CC(=O)O[C@H]3C[C@@H](c4ccoc4)C(C)=C3[C@]12C` [OHCHNOLIDE B]: in data set [1], the mortality at 100 ug/mL turned out to be 100%. Also, the IC50 in data set [3] was 40.5 µM.
